Assay results as given in ChEMBL document CHEMBL3877301 (J Med Chem, 2016).
pIC50, pKi: −log10 of the molar value.

Tests used:
[1] = target: T1, Adenosine receptor A1 (Homo sapiens, UniProt P30542); assay: Displacement of [3H]DPCPX from human adenosine A1 receptor expressed in CHO cell membranes measured after 90 mins by scintillation counting method
T1 sequence (P30542 whole entry): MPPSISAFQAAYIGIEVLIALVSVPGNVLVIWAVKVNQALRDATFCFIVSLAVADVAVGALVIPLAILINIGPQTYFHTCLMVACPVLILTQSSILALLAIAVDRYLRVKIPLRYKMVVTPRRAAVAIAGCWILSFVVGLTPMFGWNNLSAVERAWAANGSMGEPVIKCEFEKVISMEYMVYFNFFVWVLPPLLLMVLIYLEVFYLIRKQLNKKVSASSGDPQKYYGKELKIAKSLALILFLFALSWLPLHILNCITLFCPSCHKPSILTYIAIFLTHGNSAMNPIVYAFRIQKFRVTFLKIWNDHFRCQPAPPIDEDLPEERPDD
Method in brief: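 Membranes came from CHO cells stably transfected with hA1 AR. Cells were scraped into ice-cold hypotonic buffer (5 mM Tris HCl, 1 mM EDTA, pH 7.4), homogenized, and spun at 40000g for 30 min at 4 °C. Membranes (50 μg protein/100 μL) were incubated with 1 nM [3H]-DPCPX and varied test concentrations at 25 °C for 90 min in 50 mM Tris HCl, pH 7.4.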

[2] = target: T2, Adenosine receptor A3 (Homo sapiens, UniProt P0DMS8); assay: Displacement of [125I]AB-MECA from human adenosine A3 receptor expressed in CHO cell membranes measured after 120 mins by scintillation counting method
T2 sequence (P0DMS8 whole entry): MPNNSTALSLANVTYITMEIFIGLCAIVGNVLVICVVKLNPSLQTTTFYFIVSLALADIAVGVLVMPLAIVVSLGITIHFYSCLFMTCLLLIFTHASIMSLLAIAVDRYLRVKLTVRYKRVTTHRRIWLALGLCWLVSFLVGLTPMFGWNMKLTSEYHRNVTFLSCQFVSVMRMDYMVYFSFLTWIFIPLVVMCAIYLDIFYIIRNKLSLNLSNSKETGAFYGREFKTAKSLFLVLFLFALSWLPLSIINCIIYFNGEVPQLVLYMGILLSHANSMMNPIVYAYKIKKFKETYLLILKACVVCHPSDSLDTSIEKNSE

[3] = target: T3, Adenosine receptor A2b (Homo sapiens, UniProt P29275); assay: Inverse agonist activity at human adenosine A2B receptor expressed in CHO cells assessed as inhibition of cAMP accumulation measured after 150 mins in presence of [3H]cAMP by scintillation counting method; format: functional, cell-based
T3 sequence (P29275 whole entry): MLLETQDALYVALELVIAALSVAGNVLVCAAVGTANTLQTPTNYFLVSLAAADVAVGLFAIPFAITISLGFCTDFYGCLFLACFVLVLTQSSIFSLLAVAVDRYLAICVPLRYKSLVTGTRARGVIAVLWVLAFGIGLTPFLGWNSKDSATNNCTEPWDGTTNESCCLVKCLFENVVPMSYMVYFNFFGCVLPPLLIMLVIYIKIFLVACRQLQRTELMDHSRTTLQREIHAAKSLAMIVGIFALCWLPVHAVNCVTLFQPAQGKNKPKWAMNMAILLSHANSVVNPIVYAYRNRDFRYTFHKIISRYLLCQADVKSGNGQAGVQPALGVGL

[4] = target: T4, Adenosine receptor A2a (Homo sapiens, UniProt P29274); assay: Inverse agonist activity at human adenosine A2A receptor expressed in CHO cells assessed as inhibition of cAMP accumulation measured after 150 mins in presence of [3H]cAMP by scintillation counting method; format: functional, cell-based
T4 sequence (P29274 whole entry): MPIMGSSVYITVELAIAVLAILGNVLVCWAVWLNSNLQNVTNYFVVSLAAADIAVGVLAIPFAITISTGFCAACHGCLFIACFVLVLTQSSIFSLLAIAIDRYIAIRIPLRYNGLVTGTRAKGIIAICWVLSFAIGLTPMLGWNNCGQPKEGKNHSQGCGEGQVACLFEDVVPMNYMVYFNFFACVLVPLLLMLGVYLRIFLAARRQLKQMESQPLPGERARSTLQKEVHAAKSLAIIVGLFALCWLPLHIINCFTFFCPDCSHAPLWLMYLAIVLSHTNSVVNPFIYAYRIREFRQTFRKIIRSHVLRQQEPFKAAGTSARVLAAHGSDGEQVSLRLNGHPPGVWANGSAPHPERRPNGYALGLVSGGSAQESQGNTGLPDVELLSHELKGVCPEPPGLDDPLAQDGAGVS

[5] = target: T4, Adenosine receptor A2a; assay: Antagonist activity against human adenosine A2A receptor expressed in CHO cells assessed as inhibition of CGS21680-stimulated cAMP accumulation measured after 150 mins in presence of [3H]cAMP by scintillation counting method; format: functional, cell-based
[6] = target: T5, Adenosine receptor A1 (Homo sapiens) (UniProt P30542); assay: Inverse agonist activity at human adenosine A1 receptor expressed in CHO cells assessed as inhibition of cAMP accumulation at 10 uM measured after 150 mins in presence of [3H]cAMP by scintillation counting method relative to control; format: functional, cell-based
T5 sequence (whole entry): T1 sequence (P30542 whole entry)
Method in brief: (§1)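 Transfected CHO cells (hA1, hA2B or hA3) were grown adherently in DMEM/F12 with 10% fetal calf serum, penicillin, streptomycin, 2 mM L-glutamine and 0.2 mg/mL G418 at 37 °C in 5% CO2. Test compounds were applied at 10 μM. cAMP is reported as percent of basal level (100%), given as mean ± SEM.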

[7] = target: T6, Adenosine receptor A3 (Homo sapiens) (UniProt P0DMS8); assay: Inverse agonist activity at human adenosine A3 receptor expressed in CHO cells assessed as inhibition of cAMP accumulation at 10 uM measured after 150 mins in presence of [3H]cAMP by scintillation counting method relative to control; format: functional, cell-based; method in brief: as §1
T6 sequence (whole entry): T2 sequence (P0DMS8 whole entry)

[8] = target: T7, Adenosine receptor A2b (Homo sapiens) (UniProt P29275); assay: Inverse agonist activity at human adenosine A2B receptor expressed in CHO cells assessed as inhibition of cAMP accumulation at 10 uM measured after 150 mins in presence of [3H]cAMP by scintillation counting method relative to control; format: functional, cell-based; method in brief: as §1
T7 sequence (whole entry): T3 sequence (P29275 whole entry)

[9] = target: T4, Adenosine receptor A2a; assay: biochemical
[10] = organism: Mus musculus; assay: Analgesic activity in CD-1 mouse assessed as reduction in acetic acid-induced abdominal constrictions preincubated for 15 mins followed by acetic acid challenge measured for 30 mins by writhing test; format: functional; details: for inhibition: Abdomen
Method in brief: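 Mice received acetic acid ip to induce abdominal constrictions; vehicle-treated mice served as controls. Test agents were given over a dose range. ED50 (mg/kg) was derived from the dose–response curve, and dose dependence was analysed by one-way ANOVA.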

[11] = organism: Mus musculus; assay: Antinociceptive activity in CD-1 mouse assessed as increase in latency in response to heat stimulus measured for 15 mins by hot water tail immersion test; format: functional; details: CD-1, 0.25 h
Method in brief: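 Test agents were given to mice over a dose range before hot water tail immersion. ED50 (mg/kg) was derived from the dose–response curve, and the minimum effective dose was also noted.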

[12] = target: T4, Adenosine receptor A2a; details: CHO

`COc1ccc(CCNc2nc(N)c3nc(-c4ccco4)sc3n2)cc1` gave a pKi [1] of 7.21, a pKi [2] of 5.58 and a pIC50 [3] of 6.26. The pIC50 [4] was 7.38, the pIC50 [5] was 7.51 and the inhibition [6] was 93%. It also gave an inhibition [7] of 105%, an inhibition [8] of 103% and a pKi [9] of 7.49.
In the case of `COc1ccccc1CNc1nc(N)c2nc(-c3ccco3)sc2n1`, the inhibition [6] was 106%, the inhibition [7] was 91% and the inhibition [8] was 94%. The inhibition [10] was “Dose-dependent effect”, the minimal effective dose ([11]; read-out: MED) was 0.01 mg/kg and the KiH [12] was 5.23 nM.
`COc1ccc(CNc2nc(N)c3nc(-c4ccco4)sc3n2)cc1` showed an inhibition [6] of 100%, an inhibition [7] of 104% and an inhibition [8] of 97%.
`Nc1nc(NCc2cccc(O)c2)nc2sc(-c3ccco3)nc12` gave an inhibition [6] of 96%, an inhibition [7] of 98% and an inhibition [8] of 95%.
With `COc1ccc(CCNc2nc(N)c3nc(-c4ccco4)sc3n2)cc1OC` the pKi [1] was 6.66, the pKi [2] was 6.08 and the pIC50 [3] was 7.02. It also gave a pKi [9] of 7.04.
Work on `Nc1nc(NCCc2ccccc2)nc2sc(-c3ccco3)nc12` yielded a pKi [1] of 7.62, a pKi [2] of 6.66 and a pIC50 [3] of 6.41. It also gave a pIC50 [4] of 7.46, a pIC50 [5] of 7.80 and an inhibition [6] of 105%. It also gave an inhibition [7] of 94%, an inhibition [8] of 102% and a pKi [9] of 7.52.
Work on `Nc1nc(Nc2ccccc2)nc2sc(-c3ccco3)nc12` yielded a pKi [1] of 6.19, a pKi [2] of 6.49 and a pIC50 [3] of 6.20. The pKi [9] was 6.11.
`COc1cccc(CCNc2nc(N)c3nc(-c4ccco4)sc3n2)c1` showed a pKi [1] of 9.04, a pKi [2] of 6.54 and a pIC50 [3] of 7.33. The pKi [9] was 7.77.
For `CN1CC[C@]23c4c5ccc(O)c4O[C@H]2[C@@H](O)C=C[C@H]3[C@H]1C5` [MORPHINE], the inhibition [10] was “Dose-dependent effect” and the ED50 [11] was 1.14 mg/kg.
In the case of `Nc1nc(NCc2ccccc2)nc2sc(-c3ccco3)nc12`, the pKi [1] was 7.35, the pKi [2] was 7.43 and the pIC50 [3] was 7.49. It also gave a pIC50 [4] of 7.54, a pIC50 [5] of 7.74 and an inhibition [6] of 101%. The inhibition [7] was 102%, the inhibition [8] was 95% and the pKi [9] was 7.66.
For `Nc1nc(NCCc2ccc(O)cc2)nc2nc(-c3ccco3)nn12` [ZM-241385], the inhibition [6] was 103%, the inhibition [7] was 101% and the inhibition [8] was 109%. For the same compound, the inhibition [10] was “Dose-dependent effect” and the ED50 [11] was over 10 mg/kg.
Compound `Nc1nc(NCCc2ccc(O)c(O)c2)nc2sc(-c3ccco3)nc12` has a pKi [1] of 7.41, a pKi [2] of 6.26 and a pIC50 [3] of 7.74. The pKi [9] was 7.40.
`Nc1nc(NCCc2cccc(O)c2)nc2sc(-c3ccco3)nc12` showed a pKi [1] of 9.64, a pKi [2] of 7.12 and a pIC50 [3] of 7.60. The pKi [9] was 7.80.
`Nc1nc(NCCc2ccc(O)cc2)nc2sc(-c3ccco3)nc12` gave a pKi [1] of 7.43, a pKi [2] of 5.72 and a pIC50 [3] of 6.32. It also gave a pIC50 [4] of 7.60, a pIC50 [5] of 7.68 and an inhibition [6] of 102%. The inhibition [7] was 101%, the inhibition [8] was 92% and the pKi [9] was 7.74.
Work on `COc1cccc(CNc2nc(N)c3nc(-c4ccco4)sc3n2)c1` yielded an inhibition [6] of 104%, an inhibition [7] of 106% and an inhibition [8] of 99%. For the same compound, the inhibition [10] was “Dose-dependent effect”, the ED50 ([10]; CD-1, Abdomen) was 0.158 mg/kg and the ED50 [11] was 0.926 mg/kg. It also gave a KiH [12] of 6.71 nM.
`Nc1nc(NCCCc2ccccc2)nc2sc(-c3ccco3)nc12` showed a pKi [1] of 7.31, a pKi [2] of 5.95 and a pIC50 [3] of 5.75. It also gave a pKi [9] of 7.24.
